{"source": "ChEMBL document CHEMBL4257590", "about": "“Semisynthesis of Platensimycin Derivatives with Antibiotic Activities in Mice via Suzuki-Miyaura Cross-Coupling Reactions” (J Med Chem, 2018)", "assay_type_in_all_cases": "functional", "key": {"Staphylococcus aureus [1]": {"test_system": "Staphylococcus aureus", "assay": "Antibacterial activity against Staphylococcus aureus ATCC 29213 after 16 hrs by agar dilution method", "settings": "ATCC 29213, 16 h", "procedure,_shortened": "(§1)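 Agar dilution in LB agar with compound (from methanol solutions) at final 0.5–64 μg/ml per plate. Strains grown 16 h at 37 °C, 250 rpm in LB broth, adjusted to OD600 0.25±0.05, diluted 10^4-fold; 2 μl spotted per plate, incubated 16 h at 37 °C. MIC = lowest concentration with no visible colonies; at least two independent experiments. Linezolid and PTM as controls.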"}, "Staphylococcus aureus [2]": {"test_system": "Staphylococcus aureus", "assay": "Antibacterial activity against methicillin-sensitive Staphylococcus aureus isolate 1 after 16 hrs by agar dilution method", "settings": "isolate 1, 16 h", "procedure,_shortened": "as §1"}, "Staphylococcus aureus [3]": {"test_system": "Staphylococcus aureus", "assay": "Antibacterial activity against methicillin-sensitive Staphylococcus aureus isolate 2 after 16 hrs by agar dilution method", "settings": "isolate 2, 16 h", "procedure,_shortened": "as §1"}, "Staphylococcus aureus [4]": {"test_system": "Staphylococcus aureus", "assay": "Antibacterial activity against methicillin-resistant Staphylococcus aureus isolate 3 after 16 hrs by agar dilution method", "settings": "isolate 3, 16 h", "procedure,_shortened": "as §1"}, "Staphylococcus aureus [5]": {"test_system": "Staphylococcus aureus", "assay": "Antibacterial activity against methicillin-resistant Staphylococcus aureus isolate 4 after 16 hrs by agar dilution method", "settings": "isolate 4, 16 h", "procedure,_shortened": "as §1"}, "Staphylococcus aureus [6]": {"test_system": "Staphylococcus aureus", "assay": "Antibacterial activity against methicillin-resistant Staphylococcus aureus isolate 5 after 16 hrs by agar dilution method", "settings": "isolate 5, 16 h", "procedure,_shortened": "as §1"}, "Staphylococcus aureus [7]": {"test_system": "Staphylococcus aureus", "assay": "Antibacterial activity against methicillin-resistant Staphylococcus aureus isolate 6 after 16 hrs by agar dilution method", "settings": "isolate 6, 16 h", "procedure,_shortened": "as §1"}}}
{"smiles": "C[C@]12C[C@@]34C=C(c5ccc(C=O)cc5)C(=O)[C@@](C)(CCC(=O)Nc5c(O)ccc(C(=O)O)c5O)[C@@H]3[C@H](C[C@H]1C4)O2", "values": [{"measurement": "MIC", "setting": "Staphylococcus aureus [1]", "value": 32, "unit": "µg/mL"}, {"measurement": "MIC", "setting": "Staphylococcus aureus [2]", "value": 16, "unit": "µg/mL"}, {"measurement": "MIC", "setting": "Staphylococcus aureus [3]", "value": 16, "unit": "µg/mL"}, {"measurement": "MIC", "setting": "Staphylococcus aureus [4]", "value": 32, "unit": "µg/mL"}, {"measurement": "MIC", "setting": "Staphylococcus aureus [5]", "value": 32, "unit": "µg/mL"}, {"measurement": "MIC", "setting": "Staphylococcus aureus [6]", "value": 32, "unit": "µg/mL"}, {"measurement": "MIC", "setting": "Staphylococcus aureus [7]", "value": 32, "unit": "µg/mL"}]}
{"smiles": "Cc1cc(C)cc(C2=C[C@]34C[C@@H]5C[C@H](O[C@@]5(C)C3)[C@H]4[C@](C)(CCC(=O)Nc3c(O)ccc(C(=O)O)c3O)C2=O)c1", "values": [{"measurement": "MIC", "setting": "Staphylococcus aureus [1]", "value": 4, "unit": "µg/mL"}, {"measurement": "MIC", "setting": "Staphylococcus aureus [2]", "value": 4, "unit": "µg/mL"}, {"measurement": "MIC", "setting": "Staphylococcus aureus [3]", "value": 4, "unit": "µg/mL"}, {"measurement": "MIC", "setting": "Staphylococcus aureus [4]", "value": 4, "unit": "µg/mL"}, {"measurement": "MIC", "setting": "Staphylococcus aureus [5]", "value": 4, "unit": "µg/mL"}, {"measurement": "MIC", "setting": "Staphylococcus aureus [6]", "value": 4, "unit": "µg/mL"}, {"measurement": "MIC", "setting": "Staphylococcus aureus [7]", "value": 4, "unit": "µg/mL"}]}
{"smiles": "Cc1cccc(C2=C[C@]34C[C@@H]5C[C@H](O[C@@]5(C)C3)[C@H]4[C@](C)(CCC(=O)Nc3c(O)ccc(C(=O)O)c3O)C2=O)c1", "values": [{"measurement": "MIC", "setting": "Staphylococcus aureus [1]", "value": 8, "unit": "µg/mL"}, {"measurement": "MIC", "setting": "Staphylococcus aureus [2]", "value": 4, "unit": "µg/mL"}, {"measurement": "MIC", "setting": "Staphylococcus aureus [3]", "value": 4, "unit": "µg/mL"}, {"measurement": "MIC", "setting": "Staphylococcus aureus [4]", "value": 8, "unit": "µg/mL"}, {"measurement": "MIC", "setting": "Staphylococcus aureus [5]", "value": 8, "unit": "µg/mL"}, {"measurement": "MIC", "setting": "Staphylococcus aureus [6]", "value": 8, "unit": "µg/mL"}, {"measurement": "MIC", "setting": "Staphylococcus aureus [7]", "value": 8, "unit": "µg/mL"}]}
{"smiles": "Cc1ccccc1C1=C[C@]23C[C@@H]4C[C@H](O[C@@]4(C)C2)[C@H]3[C@](C)(CCC(=O)Nc2c(O)ccc(C(=O)O)c2O)C1=O", "values": [{"measurement": "MIC", "setting": "Staphylococcus aureus [1]", "value": 8, "unit": "µg/mL"}, {"measurement": "MIC", "setting": "Staphylococcus aureus [2]", "value": 8, "unit": "µg/mL"}, {"measurement": "MIC", "setting": "Staphylococcus aureus [3]", "value": 16, "unit": "µg/mL"}, {"measurement": "MIC", "setting": "Staphylococcus aureus [4]", "value": 16, "unit": "µg/mL"}, {"measurement": "MIC", "setting": "Staphylococcus aureus [5]", "value": 16, "unit": "µg/mL"}, {"measurement": "MIC", "setting": "Staphylococcus aureus [6]", "value": 16, "unit": "µg/mL"}, {"measurement": "MIC", "setting": "Staphylococcus aureus [7]", "value": 16, "unit": "µg/mL"}]}
{"smiles": "C[C@]12C[C@@]34C=C(c5cccc(C(F)(F)F)c5)C(=O)[C@@](C)(CCC(=O)Nc5c(O)ccc(C(=O)O)c5O)[C@@H]3[C@H](C[C@H]1C4)O2", "values": [{"measurement": "MIC", "setting": "Staphylococcus aureus [1]", "value": 4, "unit": "µg/mL"}, {"measurement": "MIC", "setting": "Staphylococcus aureus [2]", "value": 4, "unit": "µg/mL"}, {"measurement": "MIC", "setting": "Staphylococcus aureus [3]", "value": 8, "unit": "µg/mL"}, {"measurement": "MIC", "setting": "Staphylococcus aureus [4]", "value": 8, "unit": "µg/mL"}, {"measurement": "MIC", "setting": "Staphylococcus aureus [5]", "value": 8, "unit": "µg/mL"}, {"measurement": "MIC", "setting": "Staphylococcus aureus [6]", "value": 8, "unit": "µg/mL"}, {"measurement": "MIC", "setting": "Staphylococcus aureus [7]", "value": 8, "unit": "µg/mL"}]}
{"smiles": "Cc1ccc(C2=C[C@]34C[C@@H]5C[C@H](O[C@@]5(C)C3)[C@H]4[C@](C)(CCC(=O)Nc3c(O)ccc(C(=O)O)c3O)C2=O)cc1", "values": [{"measurement": "MIC", "setting": "Staphylococcus aureus [1]", "value": 8, "unit": "µg/mL"}, {"measurement": "MIC", "setting": "Staphylococcus aureus [2]", "value": 8, "unit": "µg/mL"}, {"measurement": "MIC", "setting": "Staphylococcus aureus [3]", "value": 8, "unit": "µg/mL"}, {"measurement": "MIC", "setting": "Staphylococcus aureus [4]", "value": 8, "unit": "µg/mL"}, {"measurement": "MIC", "setting": "Staphylococcus aureus [5]", "value": 16, "unit": "µg/mL"}, {"measurement": "MIC", "setting": "Staphylococcus aureus [6]", "value": 16, "unit": "µg/mL"}, {"measurement": "MIC", "setting": "Staphylococcus aureus [7]", "value": 16, "unit": "µg/mL"}]}
{"smiles": "CCCCCc1ccc(C2=C[C@]34C[C@@H]5C[C@H](O[C@@]5(C)C3)[C@H]4[C@](C)(CCC(=O)Nc3c(O)ccc(C(=O)O)c3O)C2=O)cc1", "values": [{"measurement": "MIC", "setting": "Staphylococcus aureus [1]", "value": 4, "unit": "µg/mL"}, {"measurement": "MIC", "setting": "Staphylococcus aureus [2]", "value": 4, "unit": "µg/mL"}, {"measurement": "MIC", "setting": "Staphylococcus aureus [3]", "value": 4, "unit": "µg/mL"}, {"measurement": "MIC", "setting": "Staphylococcus aureus [4]", "value": 4, "unit": "µg/mL"}, {"measurement": "MIC", "setting": "Staphylococcus aureus [5]", "value": 4, "unit": "µg/mL"}, {"measurement": "MIC", "setting": "Staphylococcus aureus [6]", "value": 4, "unit": "µg/mL"}, {"measurement": "MIC", "setting": "Staphylococcus aureus [7]", "value": 4, "unit": "µg/mL"}]}
{"smiles": "C[C@]12C[C@@]34C=C(c5cc6ccccc6c6ccccc56)C(=O)[C@@](C)(CCC(=O)Nc5c(O)ccc(C(=O)O)c5O)[C@@H]3[C@H](C[C@H]1C4)O2", "values": [{"measurement": "MIC", "setting": "Staphylococcus aureus [1]", "value": 2, "unit": "µg/mL"}, {"measurement": "MIC", "setting": "Staphylococcus aureus [2]", "value": 2, "unit": "µg/mL"}, {"measurement": "MIC", "setting": "Staphylococcus aureus [3]", "value": 2, "unit": "µg/mL"}, {"measurement": "MIC", "setting": "Staphylococcus aureus [4]", "value": 4, "unit": "µg/mL"}, {"measurement": "MIC", "setting": "Staphylococcus aureus [5]", "value": 2, "unit": "µg/mL"}, {"measurement": "MIC", "setting": "Staphylococcus aureus [6]", "value": 4, "unit": "µg/mL"}, {"measurement": "MIC", "setting": "Staphylococcus aureus [7]", "value": 2, "unit": "µg/mL"}]}
{"smiles": "C[C@]12C[C@@]34C=C(c5ccccc5-c5ccccc5)C(=O)[C@@](C)(CCC(=O)Nc5c(O)ccc(C(=O)O)c5O)[C@@H]3[C@H](C[C@H]1C4)O2", "values": [{"measurement": "MIC", "setting": "Staphylococcus aureus [1]", "value": 4, "unit": "µg/mL"}, {"measurement": "MIC", "setting": "Staphylococcus aureus [2]", "value": 8, "unit": "µg/mL"}, {"measurement": "MIC", "setting": "Staphylococcus aureus [3]", "value": 8, "unit": "µg/mL"}, {"measurement": "MIC", "setting": "Staphylococcus aureus [4]", "value": 8, "unit": "µg/mL"}, {"measurement": "MIC", "setting": "Staphylococcus aureus [5]", "value": 8, "unit": "µg/mL"}, {"measurement": "MIC", "setting": "Staphylococcus aureus [6]", "value": 8, "unit": "µg/mL"}, {"measurement": "MIC", "setting": "Staphylococcus aureus [7]", "value": 8, "unit": "µg/mL"}]}
{"smiles": "C[C@]12C[C@@]34C=C(c5cccc(OC(F)(F)F)c5)C(=O)[C@@](C)(CCC(=O)Nc5c(O)ccc(C(=O)O)c5O)[C@@H]3[C@H](C[C@H]1C4)O2", "values": [{"measurement": "MIC", "setting": "Staphylococcus aureus [1]", "value": 8, "unit": "µg/mL"}, {"measurement": "MIC", "setting": "Staphylococcus aureus [2]", "value": 8, "unit": "µg/mL"}, {"measurement": "MIC", "setting": "Staphylococcus aureus [3]", "value": 8, "unit": "µg/mL"}, {"measurement": "MIC", "setting": "Staphylococcus aureus [4]", "value": 8, "unit": "µg/mL"}, {"measurement": "MIC", "setting": "Staphylococcus aureus [5]", "value": 8, "unit": "µg/mL"}, {"measurement": "MIC", "setting": "Staphylococcus aureus [6]", "value": 8, "unit": "µg/mL"}, {"measurement": "MIC", "setting": "Staphylococcus aureus [7]", "value": 8, "unit": "µg/mL"}]}
{"smiles": "C[C@]12C[C@@]34C=C(c5ccc(Br)cc5)C(=O)[C@@](C)(CCC(=O)Nc5c(O)ccc(C(=O)O)c5O)[C@@H]3[C@H](C[C@H]1C4)O2", "values": [{"measurement": "MIC", "setting": "Staphylococcus aureus [1]", "value": 2, "unit": "µg/mL"}, {"measurement": "MIC", "setting": "Staphylococcus aureus [2]", "value": 2, "unit": "µg/mL"}, {"measurement": "MIC", "setting": "Staphylococcus aureus [3]", "value": 4, "unit": "µg/mL"}, {"measurement": "MIC", "setting": "Staphylococcus aureus [4]", "value": 4, "unit": "µg/mL"}, {"measurement": "MIC", "setting": "Staphylococcus aureus [5]", "value": 4, "unit": "µg/mL"}, {"measurement": "MIC", "setting": "Staphylococcus aureus [6]", "value": 2, "unit": "µg/mL"}, {"measurement": "MIC", "setting": "Staphylococcus aureus [7]", "value": 2, "unit": "µg/mL"}]}
{"smiles": "C[C@]12C[C@@]34C=C(c5cc(Cl)cc(Cl)c5)C(=O)[C@@](C)(CCC(=O)Nc5c(O)ccc(C(=O)O)c5O)[C@@H]3[C@H](C[C@H]1C4)O2", "values": [{"measurement": "MIC", "setting": "Staphylococcus aureus [1]", "value": 8, "unit": "µg/mL"}, {"measurement": "MIC", "setting": "Staphylococcus aureus [2]", "value": 8, "unit": "µg/mL"}, {"measurement": "MIC", "setting": "Staphylococcus aureus [3]", "value": 8, "unit": "µg/mL"}, {"measurement": "MIC", "setting": "Staphylococcus aureus [4]", "value": 8, "unit": "µg/mL"}, {"measurement": "MIC", "setting": "Staphylococcus aureus [5]", "value": 8, "unit": "µg/mL"}, {"measurement": "MIC", "setting": "Staphylococcus aureus [6]", "value": 8, "unit": "µg/mL"}, {"measurement": "MIC", "setting": "Staphylococcus aureus [7]", "value": 8, "unit": "µg/mL"}]}
